The record followed here is ChEMBL document CHEMBL5352430, “Multi-parameter optimization: Development of a morpholin-3-one derivative with an improved kinetic profile for imaging monoacylglycerol lipase in the brain” (Eur J Med Chem, 2022).

The structures appear in SMILES notation.

Series [1] is described as follows: Drug uptake in rat brain cortex. It is filed as ADME, tissue-based. As to conditions: in vitro; call rule not given here.
Series [2] is described as follows: Drug uptake in rat brain hippocampus. The note with it: in vitro. It is filed as ADME, tissue-based.
Series [3] in a line: Drug uptake in rat brain striatum. It is filed as ADME, tissue-based. The note with it: in vitro.
Series [4] is described as follows: Drug uptake in rat brain thalamus. The series is classed as ADME, tissue-based. The note with it: in vitro.
Series [5] can be described thus: Drug uptake in rat brain cerebellum. The series is classed as ADME, tissue-based. As to conditions: in vitro.
The nature of series [6]: Drug uptake in rat brainstem. The note with it: in vitro. The series is classed as ADME, tissue-based.
Series [7] in a line: Drug uptake in rat brain in presence of PF-06795071. The series is classed as ADME, tissue-based. As to conditions: in vitro.
A short description of series [8]: Drug uptake in rat brain in presence of SAR127303. It is filed as ADME, tissue-based. As to conditions: in vitro.
Series [9] can be described thus: Lipophilicity, logD of the compound at pH 7.4 by shake flask assay. It is filed as physicochemical. The note with it: buffer.
The nature of series [10]: Drug uptake in mouse brain assessed as maximum standardized uptake value measured after 60 mins. The series is classed as ADME, tissue-based. The note with it: in vivo, 1 h. In outline:
(§1)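 Mouse dynamic PET. Tracer at 6.33–14.42 nmol/kg given by tail-vein injection; 60 min scan started 1 min later. Data expressed as SUV, i.e. decay-corrected regional radioactivity normalized to injected dose and body weight. Blocking: MAGLi432 at 5 mg/kg in DMSO/Tween80/saline 1/1/8, injected 5 min before tracer.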

Series [11] in a line: Drug uptake in wild type mouse after 20 mins. It is filed as ADME. As to conditions: in vivo. In outline: as §1
Series [12] can be described thus: Drug uptake in MAGL knock out mouse. The series is classed as ADME. As to conditions: in vivo. In outline:
as §1

Series [13] in a line: Drug uptake in Mdrla/b-Bcrp KO mouse. The note with it: in vivo. It is filed as ADME. The method, boiled down: as §1
Series [14] is described as follows: Drug uptake in Mdrla/b-Bcrp KO mouse pretreated with MAGLi432. The series is classed as ADME. The note with it: in vivo. In outline:
as §1

Series [15] can be described thus: Drug uptake in mouse brain assessed as standardized uptake value measured after 2 mins. The series is classed as ADME, tissue-based. As to conditions: in vivo. The method, boiled down:
as §1

Consider `O=C1CO[C@H]2CCN([11C](=O)N3CC(CCc4c(F)cccc4C(F)(F)F)C3)C[C@H]2N1`, for which the Drug uptake result in series [1] is on record as “Active”; in series [2] it was “Active”; in series [3] it was “Active”; in series [4], “Active”; in [5], “Active”; in [6], “Not Active”. The Drug uptake result is on record as “Not Active” in [7]; “Not Active” in series [8]; “Active” in [11]; “Not Active” in series [12]; “Active” in [13]; “Not Active” in series [14]. The logD in [9] was 2.65. Further, the SUVmax in series [10] was 0.4. Moreover, the SUV in series [15] worked out at 1.67.

Consider `O=C1CO[C@H]2CCN([11C](=O)N3CC(OCc4ccc(C(F)(F)F)cc4Cl)C3)C[C@H]2N1`, for which the SUV in [15] is 0.72.

A word on the logD: it is lipophilicity at a set pH, counting ionised and neutral species.
